Data taken from ChEMBL document CHEMBL1125397, “Pyrazole-related nucleosides. Synthesis and antiviral/antitumor activity of some substituted pyrazole and pyrazolo[4,3-d]-1,2,3-triazin-4-one nucleosides” (1992).

Assays:
C8166 = test: Effective dose which reduces the HIV-1 yield in C8166 cells by 90%; type: functional, Homo sapiens
Procedure, shortened: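 C8166 cells at 1×10^8/mL infected with 1×10^5 CCID50 HIV-1 (from H9/IIIB supernatants) for 2 h at 37 °C, washed three times, then resuspended at 1×10^5/mL with compound for 3 days. Virus yield was measured by limiting-dilution end-point titration on C8166 (1:2 dilutions, four wells each, syncytia scored after 4 days, Reed–Muench CCID50/mL).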

Vero [1] = test: Compound concentration required to reduce by 50% the number of fibroblast-like cells (Vero) after three cell cycles; type: functional; conditions: Chlorocebus sabaeus, read-out: ID50 (the source's name)
Procedure, shortened: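 Vero monolayers seeded at 1×10^5 cells/mL in DMEM with 10% newborn calf serum and left to adhere overnight. Medium with various compound concentrations was then added for 3 days at 37 °C. Cells were trypsinized and counted on a Coulter counter. The 50% dose comes from linear regression of percent growth against untreated controls. Mean of three experiments.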

H9 = test: Compound concentration required to reduce by 50% the number of H9 cells chronically infected with the HIV-1 (H9/IIIB) after three cell cycles; type: functional; conditions: Homo sapiens, read-out: ID50 (the source's name)
Procedure, shortened: (§1)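 Suspension cultures seeded at 1×10^5 cells/mL in RPMI-1640 with 10% FCS. Grown with a range of compound concentrations at 37 °C for 72 h, then counted on a Coulter counter. Growth is expressed as a percentage of untreated controls, and the 50% inhibitory dose is taken by linear regression. Mean of three separate experiments.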

L1210 = test: Compound concentration required to reduce by 50% the number of murine lymphocytic leukemia (L1210) cells after three cell cycles; type: functional; conditions: Mus musculus, read-out: ID50 (the source's name)
Procedure, shortened: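 Mouse L1210 leukemia cells seeded at 1×10^5 cells/mL in RPMI-1640 with 10% FCS. Exposed to graded compound concentrations at 37 °C for 36 h, then counted on a Coulter counter. Growth is taken as a percentage of untreated controls, and the 50% dose is found by linear regression. Mean of three experiments.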

[2] = Compound concentration required to reduce by 50% the number of T-MT4 lymphoblastoid cells after three cell cycles; type: functional; conditions: Homo sapiens; read-out: ID50 (the source's name); procedure, shortened: as §1
[3] = Compound concentration required to reduce by 50% the number of T-C8166 lymphoblastoid cells after three cell cycles; type: functional; conditions: Homo sapiens; read-out: ID50 (the source's name); procedure, shortened: as §1
[4] = Compound concentration required to reduce by 50% the number of T-H9 lymphoblastoid cells after three cell cycles; type: functional; conditions: Homo sapiens; read-out: ID50 (the source's name); procedure, shortened: as §1
Vero [5] = test: Concentration of compound required to reduce by 50% the number of african swine fever virus (ASFV) plaques in vero cells; type: functional; conditions: Chlorocebus sabaeus, read-out: ED50 (the source's name)
Vero [6] = test: Concentration of compound required to reduce by 50% the number of coxsackie virus plaques in vero cells; type: functional; conditions: Chlorocebus sabaeus, read-out: ED50 (the source's name)
Vero [7] = test: Concentration of compound required to reduce by 50% the number of herpes simplex virus (HSV-1) plaques in vero cells; type: functional; conditions: Chlorocebus sabaeus, read-out: ED50 (the source's name)
Vero [8] = test: Concentration of compound required to reduce by 50% the number of vesicular stomatitis virus (VSV) plaques in vero cells; type: functional; conditions: Chlorocebus sabaeus, read-out: ED50 (the source's name)
Raji = test: Compound concentration required to reduce by 50% the number of human B (Raji)cells after three cell cycles; type: functional; conditions: read-out: ID50 (the source's name); procedure, shortened: as §1
Vero [9] = test: Concentration of compound required to reduce by 50% the number of polio virus plaques in vero cells; type: functional; conditions: Chlorocebus sabaeus, read-out: ED50 (the source's name)

SMILES | ED90 (C8166) | IC50 (Vero [1]) | IC50 (H9) | IC50 (L1210) | IC50 [2] | IC50 [3] | IC50 [4] | EC50 (Vero [5]) | EC50 (Vero [6]) | EC50 (Vero [7]) | EC50 (Vero [8]) | IC50 (Raji) | EC50 (Vero [9])
NC(=O)c1nn([C@@H]2O[C@H](CO)[C@@H](O)[C@H]2O)cc1I | 20 µM | > 1350 µM | 20 µM | > 1350 µM | 27 µM | 8 µM | 40 µM | > 1350 µM | 120 µM | > 1350 µM | > 1350 µM | > 1350 µM | > 1350 µM
NC(=O)c1nn(C2O[C@H](CO)[C@@H](O)[C@H]2O)cc1N (stereo partly specified) | >320 µM | > 1830 µM | 550 µM | > 1830 µM | 470 µM | 320 µM | 580 µM | > 1830 µM | > 1830 µM | > 1830 µM | > 1830 µM | 1280 µM | > 1830 µM
CCCCCn1nnc2c(C)nn(C3O[C@H](CO)[C@@H](O)[C@H]3O)c2c1=O (stereo partly specified) | >200 µM | > 1400 µM |  | > 1400 µM | 540 µM | 280 µM | 710 µM | > 1400 µM | > 1400 µM | > 1400 µM | > 1400 µM | 1400 µM | > 1400 µM
NC(=O)c1nn(C2O[C@H](CO)[C@@H](O)[C@H]2O)cc1[N+](=O)[O-] (stereo partly specified) | 25.4 µM | > 1730 µM | > 1730 µM | > 1730 µM | 80 µM | 12 µM | > 1730 µM | > 1730 µM | > 1730 µM | > 1730 µM | > 1730 µM | > 1730 µM | > 1730 µM
NC(=O)c1ccn(C2O[C@H](CO)[C@@H](O)[C@H]2O)n1 (stereo partly specified) | >900 µM | > 1030 µM | > 1030 µM | > 1030 µM | > 1030 µM | 900 µM | 1030 µM | > 2050 µM | > 2050 µM | > 2050 µM | > 2050 µM | 1030 µM | > 2050 µM
Cc1c(N)c(C(N)=O)nn1C1O[C@H](CO)[C@@H](O)[C@H]1O (stereo partly specified) | >1840 µM | > 1840 µM | > 1840 µM | > 1840 µM | > 1840 µM | > 1840 µM | > 1840 µM | > 1840 µM | > 1840 µM | > 1840 µM | > 1840 µM | > 1840 µM | > 1840 µM
NC(=O)c1nn(C2O[C@H](CO)[C@@H](O)[C@H]2O)cc1Br (stereo partly specified) | 12.2 µM | > 1550 µM | 50 µM | > 1550 µM | 20 µM | 4 µM | 50 µM | > 1550 µM | > 1550 µM | > 1550 µM | > 1550 µM | > 1550 µM | > 1550 µM
Cc1c([N+](=O)[O-])c(C(N)=O)nn1C1O[C@H](CO)[C@@H](O)[C@H]1O (stereo partly specified) | >1650 µM | > 1650 µM | > 1650 µM | > 1650 µM | 1490 µM | > 1650 µM | > 1650 µM | > 1650 µM | > 1650 µM | > 1650 µM | > 1650 µM | > 1650 µM | > 1650 µM
Nc1nc2c(ncn2COCCO)c(=O)[nH]1 [ACYCLOVIR] |  |  |  |  |  |  |  | > 1300 µM |  | 0.04 µM |  |  | 
COc1cccc2c1C(=O)c1c(O)c3c(c(O)c1C2=O)C[C@@](O)(C(=O)CO)C[C@@H]3O[C@H]1C[C@H](N)[C@H](O)[C@H](C)O1 [DOXORUBICIN] |  | 0.1 µM | 0.01 µM | 0.02 µM | 0.01 µM | 0.01 µM | 0.01 µM |  |  |  |  | 0.01 µM | 
N=C(N)N [GUANIDINE] |  |  |  |  |  |  |  |  |  |  |  |  | 125 µM
CN(Cc1cnc2nc(N)nc(N)c2n1)c1ccc(C(=O)N[C@@H](CCC(=O)O)C(=O)O)cc1 [METHOTREXATE] |  | 0.02 µM | 0.03 µM | 0.04 µM | 0.03 µM | 0.03 µM | 0.03 µM |  |  |  |  | 0.02 µM | 
Cc1cn([C@H]2C[C@H](N=[N+]=[N-])[C@@H](CO)O2)c(=O)[nH]c1=O [ZIDOVUDINE] | 0.003 µM |  |  |  |  |  |  |  |  |  |  |  | 
